Laboratory results from ChEMBL document CHEMBL1287652, “QSAR modeling, synthesis and bioassay of diverse leukemia RPMI-8226 cell line active agents” (2010).

Assays:
Format in all cases: functional
KM12 = assay: Antitumor activity against human KM12 cells after 48 hrs by sulforhodamine B assay; details: KM12, 48 h
Outline: (§1)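 Cells were grown in RPMI-1640 with 5% FBS and 2 mM L-glutamine, plated at 5000–40,000 cells/well, and preincubated for 24 h. A time-zero plate was TCA-fixed. Compounds were added from DMSO stock at five concentrations for 48 h at 37 °C. Cells were fixed with TCA (adherent 10%, suspension 16%) and stained with SRB, and A515 was read. GI50 and TGI were calculated from Tz, control and test absorbances.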

SK-OV-3 = assay: Antitumor activity against human SKOV3 cells after 48 hrs by sulforhodamine B assay; details: SK-OV-3, 48 h
Outline: (§2)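 Cells were cultured in RPMI-1640 (5% FBS, 2 mM L-glutamine), pre-incubated for 24 h with time-zero plates TCA-fixed, then exposed for 48 h to five serial dilutions. The SRB read-out at 515 nm used time-zero, control and test absorbances. GI50 solves [(Ti−Tz)/(C−Tz)]×100 = 50 (net protein increase). TGI is the concentration giving 100% growth inhibition.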

HOP-62 = assay: Antitumor activity against human HOP62 cells after 48 hrs by sulforhodamine B assay; details: HOP-62, 48 h; outline: as §1
LOX IMVI = assay: Antitumor activity against human LOXIMVI cells after 48 hrs by sulforhodamine B assay; outline: as §1
HOP-92 = assay: Antitumor activity against human HOP92 cells after 48 hrs by sulforhodamine B assay; details: HOP-92, 48 h; outline: as §1
K562 = assay: Antitumor activity against human K562 cells after 48 hrs by sulforhodamine B assay; details: K562, 48 h; outline: as §1
T47D = assay: Antitumor activity against human T47D cells after 48 hrs by sulforhodamine B assay
Outline: (§3)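 Cells grown in RPMI-1640 with 5% FBS and 2 mM glutamine, plated and preincubated 24 h; time-zero plates TCA-fixed. Five-level serial dilutions added, 48 h at 37 °C. TCA fixation, SRB staining, absorbance 515 nm. GI50 derived from [(Ti−Tz)/(C−Tz)]×100 = 50; TGI is concentration giving 100% growth inhibition.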

SNB-19 = assay: Antitumor activity against human SNB19 cells after 48 hrs by sulforhodamine B assay; details: SNB-19, 48 h; outline: as §2
OVCAR-3 = assay: Antitumor activity against human OVCAR-3 cells after 48 hrs by sulforhodamine B assay; details: OVCAR-3, 48 h; outline: as §2
SK-MEL-28 = assay: Antitumor activity against human SK-MEL-28 cells after 48 hrs by sulforhodamine B assay; details: SK-MEL-28, 48 h; outline: as §2
HCT-116 = assay: Antitumor activity against human HCT116 cells after 48 hrs by sulforhodamine B assay; details: HCT-116, 48 h; outline: as §1
786-0 = assay: Antitumor activity against human 786-0 cells after 48 hrs by sulforhodamine B assay; details: 786-0, 48 h; outline: as §1
[1] = Antitumor activity against human […] cells at 10 uM after 48 hrs by sulforhodamine B assay relative to control; details: values are per cent of control
Outline: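 NCI panel lines were grown in RPMI-1640 with 5% FBS and 2 mM L-glutamine and seeded at 5000–40,000 cells/well according to doubling time. After 24 h at 37 °C, 5% CO2, one dose from a DMSO stock was added for 48 h. Cells were TCA-fixed (10% final adherent, 16% suspension), SRB-stained and read at 515 nm. Percent growth is relative to untreated control.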

SR = assay: Antitumor activity against human SR cells after 48 hrs by sulforhodamine B assay; outline: as §2
TK-10 = assay: Antitumor activity against human TK10 cells after 48 hrs by sulforhodamine B assay; details: TK-10, 48 h; outline: as §3
RXF 393 = assay: Antitumor activity against human RXF393 cells after 48 hrs by sulforhodamine B assay; details: RXF 393, 48 h; outline: as §2
PC-3 = assay: Antitumor activity against human PC3 cells after 48 hrs by sulforhodamine B assay; details: PC-3, 48 h; outline: as §2
IGROV-1 = assay: Antitumor activity against human IGROV1 cells after 48 hrs by sulforhodamine B assay; details: IGROV-1, 48 h; outline: as §1
SK-MEL-2 = assay: Antitumor activity against human SK-MEL-2 cells after 48 hrs by sulforhodamine B assay; details: SK-MEL-2, 48 h; outline: as §2
ACHN = assay: Antitumor activity against human ACHN cells after 48 hrs by sulforhodamine B assay; outline: as §1
Malme-3M = assay: Antitumor activity against human MALME-3M cells after 48 hrs by sulforhodamine B assay; outline: as §1
[2] = Antitumor activity against human Hs 578T cells after 48 hrs by sulforhodamine B assay; outline: as §1
A549 = assay: Antitumor activity against human A549 cells after 48 hrs by sulforhodamine B assay; details: A549, 48 h; outline: as §1
MCF7 = assay: Antitumor activity against human MCF7 cells after 48 hrs by sulforhodamine B assay; details: MCF7, 48 h; outline: as §1
SNB-75 = assay: Antitumor activity against human SNB75 cells after 48 hrs by sulforhodamine B assay; details: SNB-75, 48 h; outline: as §2
MOLT-4 = assay: Antitumor activity against human MOLT4 cells after 48 hrs by sulforhodamine B assay; details: MOLT-4, 48 h; outline: as §2
CCRF-CEM = assay: Antitumor activity against human CCRF-CEM cells after 48 hrs by sulforhodamine B assay; outline: as §1
OVCAR-8 = assay: Antitumor activity against human OVCAR8 cells after 48 hrs by sulforhodamine B assay; details: OVCAR-8, 48 h; outline: as §2
NCI-H226 = assay: Antitumor activity against human NCI-H226 cells after 48 hrs by sulforhodamine B assay; details: NCI-H226, 48 h; outline: as §2
SF-539 = assay: Antitumor activity against human SF539 cells after 48 hrs by sulforhodamine B assay; details: SF-539, 48 h; outline: as §2
NCI-H322M = assay: Antitumor activity against human NCI-H322M cells after 48 hrs by sulforhodamine B assay; outline: as §2
DU-145 = assay: Antitumor activity against human DU145 cells after 48 hrs by sulforhodamine B assay; details: DU-145, 48 h; outline: as §1

## COc1ccc(NC(=O)Nc2ccccc2OCCCOc2ccccc2NC(=O)Nc2ccc(OC)cc2)cc1
KM12
  GI50: > 100 µM
  TGI: > 100 µM
SK-OV-3
  GI50: 5 µM
  TGI: > 100 µM
HOP-62
  GI50: 3.3 µM
  TGI: 9.4 µM
LOX IMVI
  GI50: > 100 µM
  TGI: > 100 µM
HOP-92
  GI50: 2.7 µM
  TGI: 8.6 µM
K562
  GI50: 31.7 µM
  TGI: > 100 µM
T47D
  GI50: > 100 µM
  TGI: > 100 µM
SNB-19
  GI50: 4.3 µM
  TGI: 26.1 µM
OVCAR-3
  GI50: > 100 µM
  TGI: > 100 µM
SK-MEL-28
  GI50: > 100 µM
  TGI: > 100 µM
HCT-116
  GI50: 5.3 µM
  TGI: > 100 µM
786-0
  TGI: > 100 µM
[1]
  growth, % of control at 10 µM: 77%
SR
  GI50: 0.2 µM
  TGI: 4 µM
TK-10
  GI50: 4 µM
  TGI: 49.7 µM
RXF 393
  TGI: > 100 µM
PC-3
  GI50: > 100 µM
  TGI: > 100 µM
IGROV-1
  GI50: > 100 µM
  TGI: > 100 µM
SK-MEL-2
  GI50: > 100 µM
  TGI: > 100 µM
ACHN
  GI50: > 100 µM
  TGI: > 100 µM
Malme-3M
  GI50: 0.3 µM
  TGI: 5.3 µM
[2]
  GI50: > 100 µM
  TGI: > 100 µM
A549
  GI50: > 100 µM
  TGI: > 100 µM
MCF7
  GI50: > 100 µM
  TGI: > 100 µM
SNB-75
  GI50: 1.5 µM
  TGI: 5.3 µM
MOLT-4
  GI50: 17.7 µM
  TGI: 36.6 µM
CCRF-CEM
  GI50: 14.4 µM
  TGI: 78.9 µM
OVCAR-8
  GI50: 8.9 µM
  TGI: > 100 µM
NCI-H226
  GI50: > 100 µM
  TGI: > 100 µM
SF-539
  GI50: 3.4 µM
  TGI: > 100 µM
NCI-H322M
  GI50: > 100 µM
  TGI: > 100 µM
DU-145
  GI50: > 100 µM
  TGI: > 100 µM
